In brackets after ≈: the same amount, converted by molar mass. Activity calls are given as the source filed them. The calls are words filed in the database; no cut-off is given here.
How the values were obtained:
[1] = system: Mycobacterium tuberculosis; assay: Antimycobacterial activity against Mycobacterium tuberculosis H37Rv after 10 days by MABA; assay type: functional; conditions: 240 h
How it was run: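 MABA in 7H9 medium: log-phase culture passed through 8 µm filter, density set by OD600 and McFarland standards, 1 × 10^6 cells per well with drug dilutions; aerobic incubation 37 °C 10 days, then 0.02 % resazurin, overnight 37 °C. MIC = lowest concentration preventing blue-to-pink change. Triplicate; medium+inoculum and medium-only controls.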

[2] = Cytotoxicity against human THP1 cells assessed as cell viability at 75 ug/ml after 24 hrs by MTT assay relative to control; assay type: cell-based; conditions: THP-1 cells, read-out: Activity
How it was run: (§1)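 THP-1 cells (human monocytic line) seeded at 10^4 per well and adhered with phorbol myristate acetate (20 ng/mL). Then given fresh RPMI with 10% foetal calf serum and 2 mM L-glutamine, plus compound by serial double dilution (4.68–150 µg/mL), with DMSO and no-DMSO controls. Incubated 24 or 48 h at 37 °C, 5% CO2. MTT added for 4 h, formazan dissolved in DMSO, A540 read, percentage survival calculated.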

[3] = Cytotoxicity against human THP1 cells assessed as cell viability at 18.72 ug/ml after 24 hrs by MTT assay relative to control; assay type: cell-based; conditions: THP-1 cells, read-out: Activity; how it was run: as §1
[4] = system: Mycobacterium tuberculosis; assay: Potency index, ratio of ethambutol MIC to compound MIC for antimycobacterial activity against MDR Mycobacterium tuberculosis isolate 591; assay type: functional
[5] = system: Mycobacterium tuberculosis; assay: Antimycobacterial activity against Mycobacterium tuberculosis H37Rv assessed as induction of cell wall disintegration at 1.38 uM after 30 mins by TEM analysis; assay type: functional, organism-based
[6] = Cytotoxicity against human THP1 cells assessed as cell viability at 9.36 ug/ml after 24 hrs by MTT assay relative to control; assay type: cell-based; conditions: THP-1 cells, read-out: Activity; how it was run: as §1
[7] = biological target: DNA gyrase subunit B (Escherichia coli) (UniProt P0AES6); assay: Inhibition of Escherichia coli DNA gyrase-B at 0.66 to 100 uM using relaxed pUC19 DNA as substrate after 1 hr by bromophenol blue dye based agarose gel electrophoresis method
How it was run: (§2)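 E. coli DNA gyrase, 1 unit, with 0.3 µg relaxed pUC19 plasmid in 1X gyrase assay buffer. Compound added as 0.2 µL from 100 µM stock; ciprofloxacin positive control, DMSO solvent control. Incubated 37 °C for 1 h, stopped with 50% glycerol/0.25% bromophenol blue. Run on 1% agarose in 0.5X TBE pH 8.3, 16 h at 30 mA, ethidium bromide stained, UV visualised for supercoiling.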

[8] = system: Mycobacterium tuberculosis; assay: Ratio of MBC to MIC for Mycobacterium tuberculosis H37Rv; assay type: functional
[9] = Cytotoxicity against human THP1 cells assessed as cell viability at 37.48 ug/ml after 24 hrs by MTT assay relative to control; assay type: cell-based; conditions: THP-1 cells, read-out: Activity; how it was run: as §1
[10] = system: Mycobacterium tuberculosis; assay: Antimycobacterial activity against MDR Mycobacterium tuberculosis isolate 591 after 15 days by MABA; assay type: functional; conditions: isolate 591, 360 h
How it was run: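 MABA in 7H9 medium on MDR clinical isolate 591: filtered single-cell suspension, 1 × 10^6 cells per well with drug dilutions, aerobic 37 °C; 0.02 % resazurin added on day 15, overnight 37 °C. MIC = lowest concentration preventing blue-to-pink change. Triplicate; medium+inoculum and medium-only controls.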

[11] = Cytotoxicity against human THP1 cells assessed as cell viability at 75 ug/ml after 48 hrs by MTT assay relative to control; assay type: cell-based; conditions: THP-1 cells, read-out: Activity; how it was run: as §1
[12] = biological target: DNA gyrase subunit B (Escherichia coli, UniProt P0AES6); assay: Inhibition of Escherichia coli DNA gyrase-B using relaxed pUC19 DNA as substrate after 1 hr by bromophenol blue dye based agarose gel electrophoresis method; how it was run: as §2
[13] = Cytotoxicity against human THP1 cells assessed as cell viability at 150 ug/ml after 24 hrs by MTT assay relative to control; assay type: cell-based; conditions: THP-1 cells, read-out: Activity; how it was run: as §1
[14] = system: THP-1; assay: Cytotoxicity against human THP1 cells assessed as growth inhibition after 24 to 48 hrs by MTT assay; assay type: cell-based; how it was run: as §1
[15] = Cytotoxicity against human THP1 cells assessed as cell viability at 4.68 ug/ml after 48 hrs by MTT assay relative to control; assay type: cell-based; conditions: THP-1 cells, read-out: Activity; how it was run: as §1
[16] = Cytotoxicity against human THP1 cells assessed as cell viability at 37.48 ug/ml after 48 hrs by MTT assay relative to control; assay type: cell-based; conditions: THP-1 cells, read-out: Activity; how it was run: as §1
[17] = Selectivity index, ratio of IC50 for cytotoxicity against human THP1 cells to MIC for Mycobacterium tuberculosis H37Rv; assay type: toxicity, cell-based; conditions: THP-1 cells, read-out: Selectivity Index
How it was run: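 THP-1 cells, 10^4/well, adhered with PMA 20 ng/mL, in RPMI with 10 % FCS and 2 mM L-glutamine; exposed to 4.68–150 µg/mL for 24 and 48 h at 37 °C, 5 % CO2; MTT 4 h, formazan in DMSO, A540. Index = THP-1 IC50 divided by H37Rv MABA MIC.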

[18] = system: Mycobacterium tuberculosis; assay: Ratio of MBC to MIC for MDR Mycobacterium tuberculosis isolate 591; assay type: functional
[19] = system: Mycobacterium tuberculosis; assay: Bactericidal activity against Mycobacterium tuberculosis H37Rv after 4 weeks by MABA; assay type: functional; conditions: 672 h
[20] = Cytotoxicity against human THP1 cells assessed as cell viability at 150 ug/ml after 48 hrs by MTT assay relative to control; assay type: cell-based; conditions: THP-1 cells, read-out: Activity; how it was run: as §1
[21] = Cytotoxicity against human THP1 cells assessed as cell viability at 9.36 ug/ml after 48 hrs by MTT assay relative to control; assay type: cell-based; conditions: THP-1 cells, read-out: Activity; how it was run: as §1
[22] = system: Mycobacterium tuberculosis; assay: Potency index, ratio of rifampicin MIC to compound MIC for antimycobacterial activity against MDR Mycobacterium tuberculosis isolate 591; assay type: functional
[23] = system: Mycobacterium tuberculosis; assay: Potency index, ratio of isoniazid MIC to compound MIC for antimycobacterial activity against MDR Mycobacterium tuberculosis isolate 591; assay type: functional
[24] = system: Mycobacterium tuberculosis; assay: Antimycobacterial activity against Mycobacterium tuberculosis H37Rv assessed as cells with vacuole formation at 1.38 uM after 30 mins by TEM analysis; assay type: functional, organism-based
[25] = Cytotoxicity against human THP1 cells assessed as cell viability at 4.68 ug/ml after 24 hrs by MTT assay relative to control; assay type: cell-based; conditions: THP-1 cells, read-out: Activity; how it was run: as §1
[26] = system: Mycobacterium tuberculosis; assay: Potency index, ratio of streptomycin MIC to compound MIC for antimycobacterial activity against MDR Mycobacterium tuberculosis isolate 591; assay type: functional
[27] = biological target: T1, Enoyl-[acyl-carrier-protein] reductase [NADH] (Mycobacterium tuberculosis) (UniProt P9WGR1); assay: Inhibition of Mycobacterium tuberculosis H37Rv InhA expressed in Escherichia coli at 5 to 100 uM preincubated for 30 mins followed by crotonoyl-CoA substrate and NADH addition measured over 15 mins by spectrophotometric method
T1 sequence (whole entry): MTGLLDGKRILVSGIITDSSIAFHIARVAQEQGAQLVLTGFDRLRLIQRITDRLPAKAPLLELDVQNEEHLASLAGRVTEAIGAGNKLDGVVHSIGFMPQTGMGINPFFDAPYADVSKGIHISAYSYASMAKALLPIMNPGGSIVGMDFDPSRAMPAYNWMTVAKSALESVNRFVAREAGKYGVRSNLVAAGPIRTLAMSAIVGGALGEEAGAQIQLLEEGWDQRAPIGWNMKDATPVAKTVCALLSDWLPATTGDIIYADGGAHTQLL
How it was run: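 Purified recombinant InhA (Rv1484, cloned in E. coli), 2 µg, preincubated 30 min with compound at 5 µM final (DMSO ≤1 % v/v) in 100 mM sodium phosphate pH 7.5; started with 100 µM NADH and 100 µM crotonoyl-CoA; A340 followed 15 min at room temperature. Triplicate.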

[28] = system: Mycobacterium tuberculosis; assay: Bactericidal activity against MDR Mycobacterium tuberculosis isolate 591 after 4 weeks by MABA; assay type: functional; conditions: isolate 591, 672 h
[29] = Cytotoxicity against human THP1 cells assessed as cell viability at 18.72 ug/ml after 48 hrs by MTT assay relative to control; assay type: cell-based; conditions: THP-1 cells, read-out: Activity; how it was run: as §1

`Cc1cc(=O)oc2cc(OCc3cn([C@@H]4O[C@H](CO)[C@@H](O)[C@H]4O)nn3)ccc12` gave an MIC [1] of 5.1 µM (≈ 1.99 µg/mL), a viability at 24 h, 75 ug/ml [2] of 97% and a viability at 24 h, 18.72 ug/ml [3] of 100%. The Ratio [4] was 7 - 420, the Activity [5] was “Active” and the viability at 24 h, 9.36 ug/ml [6] was 100%. The inhibition [7] was “Active”, the Ratio [8] was 1.25 and the viability at 24 h, 37.48 ug/ml [9] was 100%. It also gave an MIC [10] of 10.3 µM (≈ 4.01 µg/mL), a viability at 48 h, 75 ug/ml [11] of 68% and an IC50 [12] of 800 nM. For the same molecule, the viability at 24 h, 150 ug/ml [13] was 84%, the IC50 [14] was greater than 385000 nM and the viability at 48 h, 4.68 ug/ml [15] was 95%. It also gave a viability at 48 h, 37.48 ug/ml [16] of 74%, a selectivity ratio [17] of 75.4 and a Ratio [18] of 1.13. The MBC [19] was 6.4 µM (≈ 2.49 µg/mL), the viability at 48 h, 150 ug/ml [20] was 60% and the viability at 48 h, 9.36 ug/ml [21] was 94%. For the same molecule, the Ratio [22] was 7 - 420, the Ratio [23] was 7 - 420 and the Activity [24] was “Active”. The viability at 24 h, 4.68 ug/ml [25] was 100%, the Ratio [26] was 7 - 420 and the inhibition [27] was “Active”. The MBC [28] was 11.5 µM (≈ 4.48 µg/mL) and the viability at 48 h, 18.72 ug/ml [29] was 84%.

Reference: ChEMBL document CHEMBL4196081, “Synthesis and antimycobacterial activity of 1-(β-d-Ribofuranosyl)-4-coumarinyloxymethyl- / -coumarinyl-1,2,3-triazole” (Eur J Med Chem, 2018)
